Experimental data as given in ChEMBL document CHEMBL4665803, “Discovery of Covalent Inhibitors Targeting the Transcriptional Enhanced Associate Domain Central Pocket” (J Med Chem, 2020).
Calls of active or inactive are those of the source. No cut-off for these calls is given here.

Assays:
[1] = biological target: T1, Transcriptional enhancer factor TEF-3 (Homo sapiens, UniProt Q15561); assay: Inhibition of CPM binding to nonacylated N-terminal His6-tagged human TEAD4 (217 to 434 residues) expressed in Escherichia coli BL21-CodonPlus (DE3)-RIPL cells assessed as ratio of Kinact to Ki measured after 1 to 24 hrs by fluorescence assay; conditions: time hrs 1-24
T1 sequence (Q15561 whole entry, the tested form may be a part): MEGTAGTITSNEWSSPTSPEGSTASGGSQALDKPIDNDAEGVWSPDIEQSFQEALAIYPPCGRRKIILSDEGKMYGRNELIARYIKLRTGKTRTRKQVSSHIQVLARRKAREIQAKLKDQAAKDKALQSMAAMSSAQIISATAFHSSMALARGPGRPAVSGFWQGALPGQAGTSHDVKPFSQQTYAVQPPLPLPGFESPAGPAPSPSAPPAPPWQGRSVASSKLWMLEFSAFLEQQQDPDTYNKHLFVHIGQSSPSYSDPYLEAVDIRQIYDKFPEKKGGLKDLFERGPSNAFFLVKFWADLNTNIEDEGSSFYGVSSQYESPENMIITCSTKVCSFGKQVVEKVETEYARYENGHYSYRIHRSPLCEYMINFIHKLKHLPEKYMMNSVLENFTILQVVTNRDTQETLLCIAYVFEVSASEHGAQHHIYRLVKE

[2] = biological target: T1, Transcriptional enhancer factor TEF-3; assay: Binding affinity to acylated N-terminal His6-tagged human TEAD4 (217 to 434 residues) expressed in Escherichia coli BL21-CodonPlus (DE3)-RIPL cells assessed as covalent adduct formation at 8 equiv after 1 hr by ESI-MS spectrophotometric analysis
Procedure, shortened: (§1)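 Whole-protein ESI–MS: 1 μM hTEAD4 incubated 1 h at room temperature with 8 equiv compound in 25 mM HEPES, 150 mM NaCl, pH 6.5; centrifuged, injected via online desalting column to UPLC-MS; masses deconvoluted to detect adducts.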

[3] = biological target: Transcriptional enhancer factor TEF-1 (Homo sapiens, UniProt P28347); assay: Inhibition of CPM binding to nonacylated N-terminal His6/GST-tagged human TEAD1 (209 to 426 residues) expressed in Escherichia coli BL21-CodonPlus (DE3)-RIPL cells preincubated for 10 mins followed by CPM addition and measured after 1 hr by fluorescence assay
Sequence of Transcriptional enhancer factor TEF-1 (P28347 whole entry, the tested form may be a part): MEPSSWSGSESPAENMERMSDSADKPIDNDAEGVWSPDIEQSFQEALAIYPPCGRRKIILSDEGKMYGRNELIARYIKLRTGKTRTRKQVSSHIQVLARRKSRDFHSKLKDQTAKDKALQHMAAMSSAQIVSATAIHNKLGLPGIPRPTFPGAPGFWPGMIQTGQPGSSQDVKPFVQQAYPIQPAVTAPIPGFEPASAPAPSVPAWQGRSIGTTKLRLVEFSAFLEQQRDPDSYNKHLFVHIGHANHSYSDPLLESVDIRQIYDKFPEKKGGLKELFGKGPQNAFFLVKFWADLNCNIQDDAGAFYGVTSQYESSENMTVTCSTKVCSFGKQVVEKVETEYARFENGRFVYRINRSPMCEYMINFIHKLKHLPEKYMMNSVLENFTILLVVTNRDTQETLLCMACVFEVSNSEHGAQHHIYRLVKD

[4] = biological target: T1, Transcriptional enhancer factor TEF-3; assay: Binding affinity to nonacylated N-terminal His6-tagged human TEAD4 (217 to 434 residues) expressed in Escherichia coli BL21-CodonPlus (DE3)-RIPL cells assessed as melting temperature at 80 uM after 10 mins by SYPRO orange dye-based differential scanning fluorimetry method (reference value: 41 degreeC)
[5] = biological target: T1, Transcriptional enhancer factor TEF-3; assay: Binding affinity to nonacylated N-terminal His6-tagged human TEAD4 (217 to 434 residues) expressed in Escherichia coli BL21-CodonPlus (DE3)-RIPL cells at 8 equiv after 1 hr by ESI-MS spectrophotometric analysis; procedure, shortened: as §1
[6] = biological target: T1, Transcriptional enhancer factor TEF-3; assay: Inhibition of FITC-labeled palmitate tracer binding to N-terminal His6-tagged human TEAD4 (217 to 434 residues) expressed in Escherichia coli BL21-CodonPlus (DE3)-RIPL cells assessed as ratio of Kinact to Ki measured after 1 to 24 hrs by fluorescence assay; conditions: time hrs 1-24
[7] = biological target: T1, Transcriptional enhancer factor TEF-3; assay: Inhibition of CPM binding to N-terminal His6-tagged human TEAD4 (217 to 434 residues) expressed in Escherichia coli BL21-CodonPlus (DE3)-RIPL cells at 12.5 uM preincubated for 10 mins followed by CPM addition and measured after 1 hr by fluorescence assay relative to control; conditions: time 70.0 min
[8] = biological target: T1, Transcriptional enhancer factor TEF-3; assay: Inhibition of FITC-labeled palmitate tracer binding to N-terminal His6-tagged human TEAD4 (217 to 434 residues) expressed in Escherichia coli BL21-CodonPlus (DE3)-RIPL cells preincubated for 10 mins followed by FITC-labeled palmitate tracer addition and measured after 1 hr by fluorescence assay
Procedure, shortened: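 FP competition in 25 mM HEPES, 150 mM NaCl, pH 6.5: serially diluted compound preincubated 10 min at room temperature with nonacylated hTEAD4, then FITC-palmitate tracer added (final 50 nM protein, 10 nM tracer); shaken 1 h at room temperature, FP at Ex/Em 485/535 nm. Tracer Kd from saturation binding.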

[9] = biological target: T1, Transcriptional enhancer factor TEF-3; assay: (§2) Binding affinity to nonacylated N-terminal His6-tagged human TEAD4 (217 to 434 residues) expressed in Escherichia coli BL21-CodonPlus (DE3)-RIPL cells assessed as inhibition of protein-FAM-YAP (50 to 100 residues) interaction preincubated for 10 mins followed by FAM YAP addition and measured after 1 hr by fluorescence assay
Procedure, shortened: (§3)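 FP competition in PBS pH 7.5: serially diluted compound preincubated 10 min at room temperature with TEAD4 protein, then FAM-YAP50–100 added; shaken 1 h at room temperature, FP read at Ex/Em 485/535 nm. Final FAM/protein: nonacylated hTEAD4 2 nM/5 nM; acylated hTEAD4 3 nM/15 nM. Compound stocks 10 mM in DMSO. IC50 from curve fitting.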

[10] = biological target: Transcriptional enhancer factor TEF-3 (Mus musculus) (UniProt Q62296); assay: Binding affinity to nonacylated mouse TEAD4 assessed as line broadening at Phe386 residue at 0.5 mM by 1H-15N HSQC spectra analysis
Sequence of Transcriptional enhancer factor TEF-3 (Mus musculus) (Q62296 whole entry, the tested form may be a part): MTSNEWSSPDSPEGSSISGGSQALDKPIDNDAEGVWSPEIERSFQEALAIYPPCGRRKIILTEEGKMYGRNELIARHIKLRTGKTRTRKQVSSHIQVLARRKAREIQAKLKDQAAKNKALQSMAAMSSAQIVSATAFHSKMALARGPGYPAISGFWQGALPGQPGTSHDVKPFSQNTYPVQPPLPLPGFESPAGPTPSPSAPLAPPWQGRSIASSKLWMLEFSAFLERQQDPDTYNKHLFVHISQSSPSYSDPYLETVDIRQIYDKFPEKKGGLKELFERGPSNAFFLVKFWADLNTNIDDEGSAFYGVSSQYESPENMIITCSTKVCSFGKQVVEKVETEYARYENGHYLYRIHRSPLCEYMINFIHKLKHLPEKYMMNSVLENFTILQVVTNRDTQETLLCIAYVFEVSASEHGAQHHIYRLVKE
Procedure, shortened: (§4)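 1H–15N HSQC of 13C/15N-labeled mTEAD4, deacylated with hydroxylamine; spectra with DMSO or compound (0.5 mM) recorded at 37 °C on a 600 MHz cryoprobe instrument in 20 mM HEPES pH 7.3, 150 mM NaCl, 1 mM DTT; spectra overlaid.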

[11] = biological target: T1, Transcriptional enhancer factor TEF-3; assay: as §2, with “to” for “to nonacylated”; conditions: time 70.0 min; procedure, shortened: as §3
Mus musculus [12] = species on record: Mus musculus; assay: Binding affinity to N-terminal His6/MBP-tagged mouse TEAD4 (209 to 427 residues) Cys360Ala mutant expressed in Escherichia coli BL21-CodonPlus (DE3)-RIPL cells assessed as inhibition of protein-FAM-YAP (50 to 100 residues) interaction preincubated for 10 mins followed by FAM YAP addition and measured after 1 hr by fluorescence assay; conditions: time 70.0 min
Procedure, shortened: (§5)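 FP competition in PBS pH 7.5 with mTEAD4 Cys360Ser or Cys360Ala mutant: serially diluted compound preincubated 10 min at room temperature with protein, then FAM-YAP50–100 added (final 10 nM FAM / 50 nM protein for each mutant); shaken 1 h at room temperature, FP read at Ex/Em 485/535 nm.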

Mus musculus [13] = species on record: Mus musculus; assay: Binding affinity to N-terminal His6-tagged mouse TEAD4 Cys360Ser mutant assessed as inhibition of protein-FAM-YAP (50 to 100 residues) interaction preincubated for 10 mins followed by FAM YAP addition and measured after 1 hr by fluorescence assay; conditions: time 70.0 min; procedure, shortened: as §5
[14] = biological target: T1, Transcriptional enhancer factor TEF-3; assay: Binding affinity to TEAD4 in human HCT-116 cells assessed as change in melting temperature at 50 uM after 10 mins by […]; type: cell-based
Procedure, shortened: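 CETSA in HCT116 lysates (PBS, 0.04% NP-40, freeze–thaw lysis, 100,000g clearing; 1 mg/mL protein): compound at 50 μM or DMSO for 10 min at room temperature, aliquots heated across a temperature range, recentrifuged 100,000g at 4 °C for 25 min. Soluble TEAD4 detected by immunoblot with anti-TEAD4 antibody; melting temperature from turning point of fitted curves.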

[15] = biological target: Transcriptional enhancer factor TEF-3 (Mus musculus) (UniProt Q62296); assay: Binding affinity to nonacylated mouse TEAD4 assessed as line broadening at Phe408 residue at 0.5 mM by 1H-15N HSQC spectra analysis; procedure, shortened: as §4
[16] = biological target: T1, Transcriptional enhancer factor TEF-3; assay: Inhibition of CPM binding to N-terminal His6-tagged human TEAD4 (217 to 434 residues) expressed in Escherichia coli BL21-CodonPlus (DE3)-RIPL cells preincubated for 10 mins followed by CPM addition and measured after 1 hr by fluorescence assay; conditions: read-out: IC50(app)
[17] = biological target: T1, Transcriptional enhancer factor TEF-3; assay: Inhibition of TEAD4 in HEK293 cells assessed as reduction in ANKRD1 mRNA expression at 1 uM measured after 6 hrs by SYBR green dye based RT-PCR analysis relative to control; type: cell-based
Procedure, shortened: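 HEK293 cells treated with DMSO or compound for 6 h; ANKRD1 mRNA measured by RT-qPCR relative to the DMSO control.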

[18] = biological target: T1, Transcriptional enhancer factor TEF-3; assay: Reversible inhibition of CPM binding to nonacylated N-terminal His6-tagged human TEAD4 (217 to 434 residues) expressed in Escherichia coli BL21-CodonPlus (DE3)-RIPL cells measured after 1 to 24 hrs by fluorescence assay

Ratio [1]: 8.3
Activity [2]: inactive
IC50 [3]: 2600 nM
Tm [4]: 36 °C
Activity [5]: Active
Ratio [6]: 4
inhibition [7]: > 50%
IC50 [8]: 200 nM
IC50 [9]: 70 nM
Activity [10]: Active
inhibition [11]: inactive
inhibition (Mus musculus [13]): inactive
ΔTm [14]: 3.3 °C
Activity [15]: Active
IC50 [16]: 2300 nM
inhibition [17]: 90%
Ki [18]: 2600 nM
SMILES: O=c1cc(CO)oc(C(Nc2ccccc2)c2ccccc2)c1O (stereo not drawn)
inhibition (Mus musculus [12]): inactive
